The values that follow come from ChEMBL document CHEMBL3822375, “Preclinical Characterization of 3β-(N-Acetyl l-cysteine methyl ester)-2aβ,3-dihydrogaliellalactone (GPA512), a Prodrug of a Direct STAT3 Inhibitor for the Treatment of Prostate Cancer” (J Med Chem, 2016).

In general, IC50 refers to the concentration that inhibits the measured activity by half. Usually Cmax stands for the maximum level reached in the sampled fluid or tissue. What is called half-life is the time in which the quantity being followed falls by half. Usually Tmax stands for the time at which the peak concentration occurs.

Where only a bound is given, the exact number is not on record here.

One data set has as its system Hepatocyte. In words: Drug level in mouse hepatocytes treated with 3-beta-(N-Acetyl-L-cysteine methyl ester)-2a-beta,3-dihydrogaliellalactone measured after 2 hrs by UPLC-MS analysis. The class given is ADME, cell-based.
Conditions: not given
Summed up:
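Cryopreserved mouse hepatocytes in Celsis InVitro HI medium, pH 7.4, 37 °C, with 10 µM initial compound from DMSO stock. Sampled at 0 and 120 min, quenched with an equal volume of acetonitrile, analysed by UPLC/Q-TOF-MS. Viability checked by Trypan blue.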
As to `CC(=O)N[C@@H](CS[C@H]1C2C(=O)O[C@@H]3CC[C@H](C[C@@H]1C)[C@]23O)C(=O)O` (some centres not stated), the Drug metabolism result is “metabolite_detected”.

Test system in another data set: not listed separately
Put plainly: Antiproliferative activity against human DU145 cells after 72 hrs by WST-1 proliferation assay. The settings on record: DU-145, 72 h. The class given is functional, cell-based. Summed up: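 Cells in RPMI-1640 (DU145, LNCaP, LNCaP-IL6+) or HAM's F-12 (PC3) with 10% FBS. DU145 and LNCaP-IL6+ seeded at 2 000 cells/well, LNCaP and PC3 at 5 000 cells/well, adhered 24 h, then exposed to compound for 72 h. WST-1 absorbance read at 450 nm with 630 nm reference. Background subtracted; expressed as percent of untreated cells.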
In general terms: Tetrazolium assays rely on reduction of a dye to a coloured formazan, in cell work by metabolically active cells.
Compound `C[C@H]1C[C@H]2CC[C@H]3OC(=O)C([C@@H]1SCc1ccccc1)[C@@]23O` (some centres not stated) yielded a concentration for half-maximal inhibition (IC50) of 9.68 µM.
Compound `C[C@H]1C[C@H]2CC[C@H]3OC(=O)C([C@@H]1SC[C@H](NC(=O)CC[C@H](N)C(=O)O)C(=O)NCC(=O)O)[C@@]23O` (some centres not stated) showed an IC50 of 6.14 µM.
On the same count and under the same terms, for `COC(=O)[C@@H](N)CS[C@H]1C2C(=O)O[C@@H]3CC[C@H](C[C@@H]1C)[C@]23O` (some centres not stated) the value was 4.51 µM; for `C[C@H]1C[C@H]2CC[C@H]3OC(=O)C([C@@H]1SC[C@H](N)C(=O)O)[C@@]23O` (some centres not stated), 2.66 µM.
Still for that read-out and setting: for `CC(=O)N[C@@H](CS[C@H]1C2C(=O)O[C@@H]3CC[C@H](C[C@@H]1C)[C@]23O)C(N)=O` (some centres not stated) the value was 9.2 µM; for `C[C@H]1C[C@H]2CC[C@H]3OC(=O)C([C@@H]1SCCS(=O)(=O)O)[C@@]23O` (some centres not stated), 11.4 µM.

Another data set relates to Mus musculus. Put plainly: AUC (0 to t) in mouse plasma assessed as galiellalactone level at 10 mg/kg, po by LC-MS/MS analysis. The format is ADME, organism-based. The settings on record: in vivo. The procedure, abridged:
(§1)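 Single dose to mice; oral, iv or ip as listed, in 5% DMSO/50 mM citrate buffer pH 4.0 (dosing solutions 0.5, 2 or 5 mg/mL). Oral dosing at 20 mL/kg. Terminal blood under barbiturate anaesthesia at eight time-points to 8 h, n=3 mice per time-point, EDTA plasma. Acetonitrile precipitation with internal standard, LC-MS/MS against plasma calibration lines. Non-compartmental analysis on mean data, trapezoidal AUC.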
Consider `COC(=O)[C@@H](N)CS[C@H]1C2C(=O)O[C@@H]3CC[C@H](C[C@@H]1C)[C@]23O` (some centres not stated), for which the AUCt worked out at 85 µg/mL/min.

The subject of another data set is Mus musculus. Put plainly: Cmax in mouse plasma assessed as galiellalactone level at 10 mg/kg, po by LC-MS/MS analysis. The settings on record: in vivo. The class given is ADME, organism-based. On the set-up: dose 10 mg/kg, route oral. The procedure, abridged:
as §1
Regarding `COC(=O)[C@@H](N)CS[C@H]1C2C(=O)O[C@@H]3CC[C@H](C[C@@H]1C)[C@]23O` (some centres not stated), the Cmax was 788 ng/mL.

Test system in another data set: not listed separately
In words: Chemical stability of the compound in phosphate buffer saline assessed as half life at 10 uM at pH 7.4 by LC-MS/MS analysis. The format is physicochemical. The settings on record: phosphate buffered saline. The procedure, abridged:
(§2)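 Compound diluted from DMSO (or methanol) stock to 10 µM, 2% solvent final, n=2. Matrix was 0.1 M PBS pH 7.4, or […] HCl with 2 mg/mL NaCl adjusted to pH 1.2. Mixed on a shaker; sampled at nominal 5, 15, 30 and 60 min plus T=0. LC-MS/MS with internal standard; % remaining relative to T=0. Formation of parent also monitored.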
As for `C[C@H]1C[C@H]2CC[C@H]3OC(=O)C([C@@H]1SCc1ccccc1)[C@@]23O` (some centres not stated), the half-life at 10 µM is more than 2.5 h.
Same read-out and setting: for `C[C@H]1C[C@H]2CC[C@H]3OC(=O)C([C@@H]1SC[C@H](NC(=O)CC[C@H](N)C(=O)O)C(=O)NCC(=O)O)[C@@]23O` (some centres not stated) the value was more than 2.5 h; for `COC(=O)[C@@H](N)CS[C@H]1C2C(=O)O[C@@H]3CC[C@H](C[C@@H]1C)[C@]23O` (some centres not stated), 0.367 h.
On the same count and under the same terms, in the case of `C[C@H]1C[C@H]2CC[C@H]3OC(=O)C([C@@H]1SC[C@H](N)C(=O)O)[C@@]23O` (some centres not stated) it was 0.233 h; in that of `CC(=O)N[C@@H](CS[C@H]1C2C(=O)O[C@@H]3CC[C@H](C[C@@H]1C)[C@]23O)C(N)=O` (some centres not stated), more than 2.5 h; in that of `CC(=O)N[C@@H](CS[C@H]1C2C(=O)O[C@@H]3CC[C@H](C[C@@H]1C)[C@]23O)C(=O)O` (some centres not stated), 0.9 h.
The same measure, in the same setting: in the case of `C[C@H]1C[C@H]2CC[C@H]3OC(=O)C([C@@H]1SCCS(=O)(=O)O)[C@@]23O` (some centres not stated) it was more than 2.5 h.

Test system in another data set: not listed separately
In words: Half life of compound in acidic buffer at pH 1.2 at 10 uM by LC-MS analysis. The format is physicochemical.
Conditions: not given
Summed up:
as §2
As for `COC(=O)[C@@H](N)CS[C@H]1C2C(=O)O[C@@H]3CC[C@H](C[C@@H]1C)[C@]23O` (some centres not stated), the half-life at 10 µM is more than 2.5 h.
Same read-out and setting: in the case of `C[C@H]1C[C@H]2CC[C@H]3OC(=O)C([C@@H]1SC[C@H](N)C(=O)O)[C@@]23O` (some centres not stated) it was more than 2.5 h.
`CC(=O)N[C@@H](CS[C@H]1C2C(=O)O[C@@H]3CC[C@H](C[C@@H]1C)[C@]23O)C(=O)O` (some centres not stated): the half-life at 10 µM was determined as 1.9 h.

Another data set relates to Mus musculus. In words: Apparent half life in mouse plasma assessed as galiellalactone level at 10 mg/kg, po by LC-MS/MS analysis. The class given is ADME, organism-based. The settings on record: in vivo. Summed up:
as §1
In the case of `COC(=O)[C@@H](N)CS[C@H]1C2C(=O)O[C@@H]3CC[C@H](C[C@@H]1C)[C@]23O` (some centres not stated), the “t1/2(app)” value stood at 4.63 h.

The next data set concerns Mus musculus. Put plainly: AUC (0 to infinity) in mouse plasma assessed as galiellalactone level at 10 mg/kg, po by LC-MS/MS analysis. The format is ADME, organism-based. On the set-up: dose 10 mg/kg, route oral, time infinity. The settings on record: in vivo. Summed up: as §1
For `COC(=O)[C@@H](N)CS[C@H]1C2C(=O)O[C@@H]3CC[C@H](C[C@@H]1C)[C@]23O` (some centres not stated), the AUC was 102 µg/mL/min.

In a further data set the test system is Mus musculus. Put plainly: Tmax in mouse plasma assessed as galiellalactone level at 10 mg/kg, po by LC-MS/MS analysis. The class given is ADME, organism-based. The settings on record: in vivo.
On to `COC(=O)[C@@H](N)CS[C@H]1C2C(=O)O[C@@H]3CC[C@H](C[C@@H]1C)[C@]23O` (some centres not stated), for which the Tmax is 0.5 h.
